Measured values: PubChem BioAssay
Records with an inconclusive call do not appear.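 Rule for the calls, unless noted: active = RAM network inhibition above 8.4% in each of two replicates, 3 SD over the compound average; inconclusive = above 8.4% inhibition in only one replicate; inactive = 8.4% inhibition or less in each replicate.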

Key:
[1] = S. cerevisiae growth inhibition in permissive medium (OD615), pilot counter-assay for S. cerevisiae lifespan shortening project, permissive growth control (AID 705;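 active = growth inhibition above 25% in both replicates, a cutoff set 3 SD above the mean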); details: OD615, 24 h, at 10 µM, active compounds read high
Outline: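 System: S. cerevisiae with engineered DeaD lifespan system. Medium: SC raffinose/galactose permissive medium. Doses: single compound dose of 10 µM, 0.25% DMSO final. Schedule: 24 h exposure, 30 °C. Measured by: OD615 turbidity read. Read-out: growth inhibition.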

[2] = S. cerevisiae growth inhibition in restrictive medium, OD615, pilot screen, restrictive growth control, yeast lifespan reduction project (AID 706;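 active = growth inhibition above a set limit, 3 SD over mean compound inhibition, in both replicates, cut at about 43% in these data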;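 note: modified DeaD lifespan yeast strain shifted to restrictive glucose medium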); details: OD615, 48 h, at 10 µM, active compounds read high
Outline: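 Assay system – genetically modified Saccharomyces cerevisiae, DeaD replicative lifespan assay strain · Medium – CSMM-D glucose medium · Doses – 10 µM compound, 0.25% DMSO · Times – 4 h pre-incubation, 48 h exposure at 30 °C · Signal – optical density at 615 nm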

[3] = doxorubicin toxicity protection in MRP-1 cells – H69AR cells, CellTiter-Glo, duplicate, MRP-1 activator project, pilot screen (AID 807;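 active = viability increase at or above a cutoff of the median across tested compounds plus 3 SD, cut at about 8.5% in these data, passing the limit was not always enough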;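 note: compound pretreatment 18-22 h then 72 h combined with doxorubicin; 0% = doxorubicin alone and 100% = vehicle without doxorubicin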); details: H69AR viability with doxorubicin, CellTiter-Glo luminescence; at 10 µM; active compounds read high
[4] = viability of HCT116 without oncogenic beta-catenin – human colon tumor cells, pilot screen (AID 823;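 active = cell viability at or below a set limit in both duplicate runs, the limit being the all-compound median minus 4 SD, cut at about 23% in these data, passing the limit was not always enough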;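 note: 0% = wells killed by 20 µM Hyamine and 100% = untreated DMSO cell wells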); details: HCT116 beta-catenin knockout viability, CellTiter-Glo, 60 h; at 10 µM; active compounds read low
[5] = viability of PTEN-null HCT116 cells – cell-based, HCT116 clonal line, CellTiter-Glo, pilot screen (AID 824;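 active = viability at or below 27.92% in each of two runs, the all-compound median minus 4 SD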;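 note: 0% = 20 µM Hyamine control and 100% = vehicle cell control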); details: HCT116 PTEN-deleted viability, 60 h, at 10 µM, active compounds read low
[6] = RAM pathway blockade in budding yeast – dse1pr::URA3 reporter, 5-FOA selection, pilot screen (AID 869;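 active = inhibition over a set limit, the all-compound mean plus 3 SD, in both replicate runs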;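 note: 0% = DMSO wells with no growth and 100% = 10 µM 1-NA-PP1 with full growth; RAM network block rescues cells from 5-FOA so hits raise OD615 growth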); details: S. cerevisiae dse1pr::URA3 5-FOA growth, OD615, 2 d; at 10 µM; active compounds read high; strain carries analog-sensitive mutant Cbk1 kinase
[7] = RAM signaling pathway blockade in yeast – S. cerevisiae, Pdr1DBD-CYC8 efflux-inhibited sensitized strain, primary screen (AID 1298);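 note: 0% = DMSO untreated cells without growth and 100% = 10 µM 1-NA-PP1 full growth; higher means more yeast growth rescued from 5-FOA killing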; details: S. cerevisiae cbk1-as DSE1-URA3 strain, 5-FOA growth OD615, 2 d; at 50 µM; active compounds read high

CCOc1ccccc1C1N(c2ccc(OC)cc2)C(=O)C2CCCN21 (configuration not stated)
inactive: growth inhibition [1] -3.72% | growth inhibition [2] -10.4% | viability increase [3] -0.9% | viability [4] 99.8% | viability [5] 101% | inhibition [6] 2.9% | RAM network inhibition [7] -1.29%

Cc1cc(C)n2c(SCC#N)nnc2n1
inactive: growth inhibition [1] -13.1% | growth inhibition [2] -13% | viability increase [3] 0.04% | viability [4] 103% | viability [5] 92.2% | inhibition [6] 2.84% | RAM network inhibition [7] 3.94%

CC(=O)Nc1sc(C)c(C)c1CN1CCN(S(=O)(=O)c2ccccc2)CC1
inactive: growth inhibition [1] -1.31% | growth inhibition [2] -23.5% | viability increase [3] -2.28% | viability [4] 88.5% | viability [5] 85% | inhibition [6] -0.365% | RAM network inhibition [7] 1.74%

COC(=O)c1ccc(NC(=O)CSc2nnc(-c3ccncc3)n2N)cc1
inactive: growth inhibition [1] -4.88% | growth inhibition [2] -14.8% | viability increase [3] -1.74% | viability [4] 95.7% | viability [5] 97.4% | inhibition [6] 0.805% | RAM network inhibition [7] 0.26%

CCCC(=O)Nc1cc(=O)n(C)c(=O)n1C
inactive: growth inhibition [1] -12.8% | growth inhibition [2] -4.53% | viability increase [3] -1.04% | viability [4] 103% | viability [5] 94.8% | inhibition [6] 0.76% | RAM network inhibition [7] -0.88%

O=C(Cn1cc2c(n1)CCCCC2)NC1CCCCCC1
inactive: growth inhibition [1] -9.25% | growth inhibition [2] -9.21% | viability increase [3] -3.6% | viability [4] 97.1% | viability [5] 89% | inhibition [6] 0.43% | RAM network inhibition [7] 0.21%

C=C(C)CSC1=C(C#N)C(c2ccccc2)CC(=O)N1 (configuration not stated)
inactive: growth inhibition [1] -13.1% | growth inhibition [2] -8.52% | viability increase [3] -2.09% | viability [4] 86.6% | viability [5] 84.1% | inhibition [6] 0.55% | RAM network inhibition [7] 4.86%

CCOC(=O)CN1CC23C=CC(O2)C(C(=O)NCc2ccccc2OC)C3C1=O (configuration not stated)
inactive: growth inhibition [1] 1.34% | growth inhibition [2] 8.84% | viability increase [3] -3.18% | viability [4] 103% | viability [5] 102% | inhibition [6] 2.3% | RAM network inhibition [7] 0.15%

COc1ccc(OCCSc2ncnc3nc[nH]c23)cc1
inactive: growth inhibition [1] 2.66% | growth inhibition [2] 22.4% | viability increase [3] -3.5% | viability [4] 86.6% | viability [5] 81.3% | inhibition [6] 3.27% | RAM network inhibition [7] 4.46%

CCOc1ccc(N2CC(=O)SC2=S)cc1
inactive: growth inhibition [1] -6.07% | growth inhibition [2] -0.73% | viability increase [3] 1.09% | viability [4] 96.3% | viability [5] 95.9% | inhibition [6] 0.425% | RAM network inhibition [7] 7.05%

c1ccc(N2CCN(c3nnnn3-c3ccccc3)CC2)cc1
inactive: growth inhibition [1] -10.6% | growth inhibition [2] 3.73% | viability increase [3] -0.01% | viability [4] 76% | viability [5] 75.7% | inhibition [6] 1.12% | RAM network inhibition [7] 9%

Nn1c(SC/C=C/c2ccccc2)nnc1-c1ccccn1
inactive: growth inhibition [1] -5.81% | growth inhibition [2] -10% | viability increase [3] -0.88% | viability [4] 103% | viability [5] 95.1% | inhibition [6] -0.5% | RAM network inhibition [7] -2.02%

CCCCOc1ccccc1C1C(C(=O)OC)=C(C)N(C)C(C)=C1C(=O)OC
inactive: growth inhibition [1] -4.46% | growth inhibition [2] -5.04% | viability increase [3] -3.49% | viability [4] 83.1% | viability [5] 79.8% | inhibition [6] 0.225% | RAM network inhibition [7] 8.12%

O=C1CC(c2nc3ccccc3[nH]2)CN1Cc1ccccc1 (configuration not stated)
inactive: growth inhibition [1] -0.355% | growth inhibition [2] -0.09% | viability increase [3] -1.02% | viability [4] 101% | viability [5] 95% | inhibition [6] 1.07% | RAM network inhibition [7] 0.96%

O=C1CCCC2=C1C1(O)C(=O)c3ccccc3C1(O)O2 (configuration not stated)
inactive: growth inhibition [1] -7.89% | growth inhibition [2] -16% | viability increase [3] -4.62% | viability [4] 89.4% | viability [5] 88.7% | inhibition [6] 1.28% | RAM network inhibition [7] 1.91%

CC(C)Cc1cc(-c2ccco2)c(C#N)c(N)n1
inactive: growth inhibition [1] -11.4% | growth inhibition [2] -17.1% | viability increase [3] -4.39% | viability [4] 80.9% | viability [5] 89.4% | inhibition [6] 3.23% | RAM network inhibition [7] 9.01%

Cc1nn(-c2ccccc2)c2sc(C(=O)n3cccn3)cc12
inactive: growth inhibition [1] -10.7% | growth inhibition [2] -9.12% | viability increase [3] -3.24% | viability [4] 89.8% | viability [5] 92.4% | inhibition [6] 2.99% | RAM network inhibition [7] 8.3%

Cn1c(SCc2nc3ccccc3[nH]2)nnc1-c1cccnc1
inactive: growth inhibition [1] 3.69% | growth inhibition [2] 24.8% | viability increase [3] -2.45% | viability [4] 95.1% | viability [5] 99.1% | inhibition [6] 2.94% | RAM network inhibition [7] 5.38%

C=C(C)CC1N(c2cccc(OC)c2)C(=O)C2C(C(=O)O)C3C=CC21O3 (configuration not stated)
inactive: growth inhibition [1] -5.17% | growth inhibition [2] 4.84% | viability increase [3] -1.04% | viability [4] 103% | viability [5] 95.3% | inhibition [6] -0.415% | RAM network inhibition [7] 5.36%

Cc1cnc(N)c2c(=O)oc3ccccc3c12
inactive: growth inhibition [1] -0.41% | growth inhibition [2] 24.5% | viability increase [3] -4.45% | viability [4] 103% | viability [5] 92.8% | inhibition [6] 1.61% | RAM network inhibition [7] 1.88%

CN1CCN(c2ccccc2NC(=O)C(Cc2ccccc2)n2cccc2)CC1 (configuration not stated)
inactive: growth inhibition [1] -7.49% | growth inhibition [2] -4.39% | viability increase [3] -7.39% | viability [4] 55.6% | viability [5] 59.3% | inhibition [6] 2.68% | RAM network inhibition [7] 4.23%

CC1(C)C(c2ccccc2)=[N+]([O-])CN1O
inactive: growth inhibition [1] 1.85% | growth inhibition [2] 9.78% | viability increase [3] -2.5% | viability [4] 107% | viability [5] 96.3% | inhibition [6] -0.14% | RAM network inhibition [7] -0.11%

CC(=O)Nc1ccc(-c2cc(NC(C)=O)n(-c3ccccc3)n2)cc1
inactive: growth inhibition [1] 2.46% | growth inhibition [2] -0.26% | viability increase [3] -1.76% | viability [4] 104% | viability [5] 91.7% | inhibition [6] 0.97% | RAM network inhibition [7] 3.1%

CC(=O)N(Cc1ccco1)C1(C(=O)NC2CCCCC2)CCCCC1
inactive: growth inhibition [1] -10.7% | growth inhibition [2] -22.6% | viability increase [3] -2.47% | viability [4] 94.9% | viability [5] 94.5% | inhibition [6] 3.02% | RAM network inhibition [7] 1.51%

Cc1sc2ncnc(SCC(=O)c3cccs3)c2c1C
inactive: growth inhibition [1] 6.02% | growth inhibition [2] 10.6% | viability increase [3] -1.23% | viability [4] 100% | viability [5] 94.3% | inhibition [6] 0.73% | RAM network inhibition [7] 3.92%

CCCSc1nnc2c(n1)OC(c1cccn1C)N(C(C)=O)c1ccccc1-2 (configuration not stated)
inactive: growth inhibition [1] -1.32% | growth inhibition [2] -5.99% | viability increase [3] -2.06% | viability [4] 97.7% | viability [5] 104% | inhibition [6] 0.505% | RAM network inhibition [7] 3.57%

CCOc1ccccc1C(=O)NC1CCN(Cc2nnnn2C2CCCC2)CC1
inactive: growth inhibition [1] -6.12% | growth inhibition [2] -7.94% | viability increase [3] -1.67% | viability [4] 102% | viability [5] 98.9% | inhibition [6] 0.9% | RAM network inhibition [7] 1.76%

CCOC(=O)N1CCN(C(=O)c2ccc3c(c2)N(CC)CCS3)CC1
inactive: growth inhibition [1] -2.54% | growth inhibition [2] 2.25% | viability increase [3] -0.26% | viability [4] 101% | viability [5] 97% | inhibition [6] 1.89% | RAM network inhibition [7] -1.13%

COc1cc2c(cc1OC)C1=C(C#N)CN(CC(=O)O)CN1CC2
inactive: growth inhibition [1] -0.125% | growth inhibition [2] 11.3% | viability increase [3] -4.43% | viability [4] 106% | viability [5] 96% | inhibition [6] 1.7% | RAM network inhibition [7] 1.9%

CC(C)N1C(=O)CCC1C(=O)NCCc1ccc(Cl)cc1 (configuration not stated)
inactive: growth inhibition [1] -1.75% | growth inhibition [2] 3.14% | viability increase [3] 0.32% | viability [4] 100% | viability [5] 97.3% | inhibition [6] 0.29% | RAM network inhibition [7] -0.47%

COc1ccc(Nc2nc(N)nc(CN3CCc4ccccc4C3)n2)cc1
inactive: growth inhibition [1] -5.29% | growth inhibition [2] -14.9% | viability increase [3] -5.38% | viability [4] 44.7% | viability [5] 48.4% | inhibition [6] 0.725% | RAM network inhibition [7] 4.84%

CCOC(=O)C1CCCN(C(=O)C2CCCN(S(=O)(=O)c3ccc4c(c3)oc(=O)n4C)C2)C1 (configuration not stated)
inactive: growth inhibition [1] -4.01% | growth inhibition [2] -0.98% | viability increase [3] 0.99% | viability [4] 92.2% | viability [5] 94.5% | inhibition [6] 0.445% | RAM network inhibition [7] -0.53%

COc1ccccc1N(CC(=O)Nc1c(C)cccc1C)S(C)(=O)=O
inactive: growth inhibition [1] -11.2% | growth inhibition [2] -8.78% | viability increase [3] -1.48% | viability [4] 101% | viability [5] 98.2% | inhibition [6] 0.715% | RAM network inhibition [7] 3.12%

CCCCCn1c(NCc2ccco2)nc2ccccc21
inactive: growth inhibition [1] 0.22% | growth inhibition [2] 1.09% | viability increase [3] -5.56% | viability [4] 84.9% | viability [5] 72.9% | inhibition [6] 1.6% | RAM network inhibition [7] 1.9%

COc1cccc(CNC(=O)CN(c2cc(C)cc(C)c2)S(=O)(=O)c2c(C)noc2C)c1
inactive: growth inhibition [1] -6.25% | growth inhibition [2] -3.9% | viability increase [3] -2.41% | viability [4] 90.3% | viability [5] 90.4% | inhibition [6] 1.34% | RAM network inhibition [7] 7.12%

CC1(C)CC(=O)C2=C(C1)Nc1ccccc1NC2c1ccccn1 (configuration not stated)
inactive: growth inhibition [1] 11.4% | growth inhibition [2] 3.1% | viability increase [3] -3.1% | viability [4] 100% | viability [5] 95.4% | inhibition [6] 0.245% | RAM network inhibition [7] 3.12%
